This passage reports EC50 and Ki results from ChEMBL document CHEMBL4011627, “Hepatitis C Virus NS3/4A Protease Inhibitors Incorporating Flexible P2 Quinoxalines Target Drug Resistant Viral Variants” (J Med Chem, 2017).

In experiment [1] the test system is Hepatitis C virus. The experiment in a line: Antiviral activity against HCV genotype 1b Con1 harboring HCV genotype 1a H77 NS3 R155K mutant infected in human HuH7 cells assessed as inhibition of viral replication after 96 hrs by luciferase reporter gene assay. The settings on record: genotype 1b Con1, Huh-7, 96 h. In kind it is functional, cell-based, Hepacivirus hominis. (In general: A reporter such as luciferase makes a cellular process visible.)

The test system of experiment [2] is Hepatitis C virus. Briefly: Antiviral activity against HCV genotype 1b Con1 harboring HCV genotype 1a H77 NS3 D168A mutant infected in human HuH7 cells assessed as inhibition of viral replication after 96 hrs by luciferase reporter gene assay. Type of experiment: functional, cell-based, Hepacivirus hominis. As to conditions: genotype 1b Con1, Huh-7, 96 h.
Experiment [3] deals with Hepatitis C virus serine protease, NS3/NS4A (Hepatitis C virus, UniProt A3EZI9+D2K2A8, D168A). The experiment in a line: Inhibition of HCV genotype 1a NS3/4A protease D168A mutant using Ac-DE-Dap(QXL 520)-EE-Abu-psi-[COO]AS-C(5-FAMsp)-NH2 as substrate preincubated for 1 hr followed by substrate addition. Set-up: species or system Hepatitis C virus subtype 1a. The method in brief:
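NS3/4A protease domain at 2 nM pre-incubated 1 h at room temperature with increasing inhibitor (at least 12 concentrations) in 50 mM Tris, 5% glycerol, 10 mM DTT, 0.6 mM LDAO, 4% DMSO. Reaction started with FRET substrate (final 200 nM), monitored kinetically (ex 485/em 530 nm). Three independent data sets; global Morrison fit for Ki.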

Experiment [4] can be described thus: Inhibition of HCV genotype 1a NS3/4A protease using Ac-DE-Dap(QXL 520)-EE-Abu-psi-[COO]AS-C(5-FAMsp)-NH2 as substrate preincubated for 1 hr followed by substrate addition. Set-up: species or system Hepatitis C virus subtype 1a. The method, boiled down:
(§1)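 Protease domain at 2 nM preincubated 1 h at room temperature with inhibitor titrations (at least 12 concentrations) in 50 mM Tris, 5% glycerol, 10 mM DTT, 0.6 mM LDAO, 4% DMSO. Reaction started with fluorogenic substrate (200 nM final) and followed kinetically (ex 485/em 530 nm). Three independent data sets, fit globally to the Morrison equation for Ki.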

Experiment [5] is described as follows: Inhibition of HCV genotype 3a NS3/4A protease using Ac-DE-Dap(QXL520)-EE-Abu-psi-[COO]AS-C(5-FAMsp)-NH2 as substrate preincubated for 1 hr followed by substrate addition. Further details: species or system Hepatitis C virus subtype 3a. The method in brief:
as §1

Experiment [6] deals with Hepatitis C virus. The experiment in a line: Antiviral activity against HCV genotype 1b Con1 harboring HCV genotype 1a H77 NS3 infected in human HuH7 cells assessed as inhibition of viral replication after 96 hrs by luciferase reporter gene assay. In kind it is functional, cell-based, Hepacivirus hominis. The settings on record: genotype 1b Con1, Huh-7, 96 h.
The subject of experiment [7] is Hepatitis C virus. The experiment in a line: Antiviral activity against HCV genotype 1b Con1 harboring HCV genotype 1a H77 NS3 A156T mutant infected in human HuH7 cells assessed as inhibition of viral replication after 96 hrs by luciferase reporter gene assay. Type of experiment: functional, cell-based, Hepacivirus hominis. As to conditions: genotype 1b Con1, Huh-7, 96 h.

Experiment [8] relates to Hepatitis C virus. Briefly: Antiviral activity against HCV genotype 1b Con1 harboring HCV genotype 1a H77 NS3 D168V mutant infected in human HuH7 cells assessed as inhibition of viral replication after 96 hrs by luciferase reporter gene assay. Type of experiment: functional, cell-based, Hepacivirus hominis. The settings on record: genotype 1b Con1, Huh-7, 96 h.

The structures appear in SMILES notation.

For the compound `COc1ccc2nc(Cl)c(O[C@@H]3C[C@H]4C(=O)N[C@]5(C(=O)NS(=O)(=O)C6CC6)C[C@H]5/C=C\CCCCC[C@H](NC(=O)OC5CCCC5)C(=O)N4C3)nc2c1`, the EC50 (as a rule, the concentration giving half of the maximal effect) in the experiment on Hepatitis C virus [1] is 0.59 nM; with Hepatitis C virus [2], 1.32 nM; in the experiment on Hepatitis C virus [6] it was 0.15 nM; in the experiment with Hepatitis C virus [7], 3.55 nM; with Hepatitis C virus [8], 1.55 nM. Further, the Ki – broadly, the equilibrium dissociation constant of an inhibitor or competing ligand from its target – in experiment [3] came out at 30.6 nM; in experiment [4], 0.49 nM; in experiment [5] it was 85.6 nM.

Regarding `COc1ccc2nc(C)c(O[C@@H]3C[C@H]4C(=O)N[C@]5(C(=O)NS(=O)(=O)C6CC6)C[C@H]5/C=C\CCCCC[C@H](NC(=O)OC5CCCC5)C(=O)N4C3)nc2c1`, the EC50 in the experiment on Hepatitis C virus [1] was determined as 0.89 nM; with Hepatitis C virus [2], 2.63 nM; with Hepatitis C virus [6], 0.11 nM; with Hepatitis C virus [7] it was 2.88 nM; in the experiment with Hepatitis C virus [8], 4.32 nM. The figures for the Ki in experiment [3], in experiment [4] and in experiment [5] were 31.9 nM, 0.93 nM and 147 nM, respectively.

Turning to `COc1ccc2nc(C)c(O[C@@H]3C[C@H]4C(=O)N[C@]5(C(=O)NS(=O)(=O)C6CC6)C[C@H]5/C=C\CCCCC[C@H](NC(=O)OC(C)(C)C)C(=O)N4C3)nc2c1`, the EC50 with Hepatitis C virus [1] was 1.17 nM; with Hepatitis C virus [2] it was 4.24 nM; with Hepatitis C virus [6], 0.39 nM; in the experiment with Hepatitis C virus [7] it was 5.95 nM; in the experiment with Hepatitis C virus [8] it was 3.17 nM. The Ki came out at 50.9 nM in experiment [3], 3.4 nM in experiment [4] and 152 nM in experiment [5].

In the case of `CCc1nc2ccc(OC)cc2nc1O[C@@H]1C[C@H]2C(=O)N[C@]3(C(=O)NS(=O)(=O)C4CC4)C[C@H]3/C=C\CCCCC[C@H](NC(=O)OC(C)(C)C)C(=O)N2C1`, the EC50 worked out at 1.75 nM in the experiment on Hepatitis C virus [1]; 6.31 nM in the experiment with Hepatitis C virus [2]; 0.33 nM with Hepatitis C virus [6]; 9.65 nM with Hepatitis C virus [7]; 9.1 nM with Hepatitis C virus [8]. In addition, the Ki in experiment [3] was 82.4 nM; in experiment [4], 3.29 nM; in experiment [5], 204 nM.
